Screening results (PubChem)
In the library only some 6.6% were active in any assay of this set; here they are far more common.
PostGolgi ctrl: growth of the yeast control strain, post-Golgi counter-screen; efflux-deficient yeast background strain, growth absorbance A615, 16 h; 98,000 tested, 5% active; AID 738; inhibition, % at 10 µM
PostGolgi yeast: growth inhibition of a yeast mutant, post-Golgi transport screen | inhibition, % at 10 µM | post-Golgi transport phenotypic cell assay | 98,000 tested, 0.9% active;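 further: yeast cells grown in 1536-well plates; yeast grown about 18 h at 30C before absorbance read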
HER2 expr 66K: Her2 kinase expression inhibition. P04626. SKBR-3 HER2 protein level, AlphaScreen, 18-24 h; stronger effect = lower value. HER2 level % of control, % at 10 µM. 65,000 tested, 0.69% active. AID 645;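 active means HER2 level under 5% of the carrier-only control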;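 further: 100% = DMSO carrier and 0% = 500 nM PU-H71 HSP90 inhibitor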
Ecoli tolC: E. coli tolC mutant growth inhibition | E. coli BW25113 tolC mutant growth, OD615 | growth inhibition, % at 10 µM (by protocol) | 65,000 tested, 2.2% active | AID 573;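 active means growth inhibition at or above a cutoff equal to the mean over every tested compound plus 3 SD, cut at about 60% in these data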;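 further: growth measured after 20 h incubation at 37 °C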
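signal = optical density read at 615 nm | test system = E. coli ΔtolC::kan strain BW25113 | timing = 20 h compound exposure of bacteria at 37 °C | buffer or medium = LB medium plus 50 µg/mL kanamycin | compound dosing = 10 µM final, single dose | evaluation = % inhibition of E. coli growth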
Ecoli WT expand: E. coli BW25113 growth inhibition, expanded screen | AID 710 | growth inhibition, % at 100 µM | OD600 absorbance | 98,000 tested, 0.15% active;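 active means growth inhibition above about 50% at one test dose, limit read from the data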;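 further: growth measured after 20 h incubation at 37 °C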
An asterisk follows results filed as active; . = no result shown. Unless noted, no stated cut-off is given here; in the data, active means inhibition above about 30%; inactive means the rest.

SMILES | PostGolgi ctrl | PostGolgi yeast | HER2 expr 66K | Ecoli tolC | Ecoli WT expand
O=c1c(/C=C(\O)c2ccccc2)nc2ccccc2n1-c1ccccc1 | 30* | -10 | . | . | -8
O=C(CP(=O)(c1ccccc1)c1ccccc1)Nn1cnnc1 | -6 | 6 | 124 | -12 | -10
CN(C)S(=O)(=O)Oc1ccsc1C(=O)Nc1ccccc1Cl | 15 | 4 | . | . | -2
O=C(N/N=C/c1ccc(-c2cccc(C(F)(F)F)c2)o1)c1cccc(F)c1 | 37* | 36* | . | . | -6
CN(c1ccccc1)S(=O)(=O)c1ccc(C(=O)Nc2nnc(-c3ccc(F)cc3)o2)cc1 | 5 | 9 | 65 | 100* | -8
COc1cc(-c2nnc(SCc3ccccc3Cl)o2)cc(OC)c1OC | 15 | 1 | 79 | 77* | -1
Cc1cc(C)nc(-n2nc(C)cc2NC(=O)CNC(C)c2ccccc2)n1 (configuration not stated) | 34* | 8 | . | . | -1
Cc1cc(/C=C(/C#N)c2cccc(F)c2)c(C)n1-c1cccnc1 | 37* | -2 | 74 | 99* | -3
O=C(NCc1ccco1)C(NS(=O)(=O)c1cccc2nsnc12)c1ccccc1 (configuration not stated) | 7 | 1 | 82 | 5 | -7
CCOC(=O)c1c(C)n(OCc2ccccc2)c2ccc3c(no[n+]3[O-])c12 | -2 | 1 | 103 | 1 | -7
c1ccc(Cn2nnnc2C(c2ccccc2)N2CCN(c3nc4ccccc4s3)CC2)cc1 (configuration not stated) | 1 | -1 | 121 | 15 | -11
O=C(COC(=O)C1(c2ccc(Cl)cc2)CCCC1)NC1CCS(=O)(=O)C1 (configuration not stated) | 24 | 0 | . | . | 4
Oc1ccc(Br)cc1-c1cc(-c2ccco2)[nH]n1 | 79* | 1 | . | . | 14
CC(Oc1ccccc1Br)C(=O)N1CCc2ccccc21 (configuration not stated) | 23 | -8 | 76 | 69* | 6
CCOCCCNC(=O)c1cc(C)nn1-c1ccccc1 | 5 | -5 | 92 | -11 | 0
COC(=O)c1c(NC(=O)Cc2cccs2)sc2c1CCCC2 | 14 | 1 | 102 | 70* | -14
CCCS(=O)(=O)N1CCN(C(=O)c2cccc(OC)c2)CC1 | 3 | -2 | 77 | -20 | 4
OC(COc1ccc2ccccc2c1Br)Cn1cnc(-c2ccccc2)c1 (configuration not stated) | 53* | 27 | . | . | 1
Cc1ccc(C(=O)CCC(=O)Nc2cccc(C(F)(F)F)c2)cc1 | 6 | -5 | . | . | -9
CC1=C(C#N)c2nc(N)c(C#N)c(C)c2/C1=C\c1ccccc1 | . | . | 49 | 74* | .
Cc1cccc(OCc2nnc(SCC(=O)Nc3ccc(C)c(Cl)c3)o2)c1 | 7 | -9 | 117 | 13 | -5
C=C(C)COc1ccc(-c2[nH]ncc2-c2ccc(OC)c(OC)c2)c(O)c1 | 29 | -12 | 16 | 91* | 2
CCOC(=O)c1ccccc1NC(=O)c1cccc(F)c1 | 5 | 2 | . | . | 0
O=C(c1noc2c1CCCCC2)N1CCN(C(c2ccccc2)c2ccccc2)CC1 | . | . | 90 | 24 | .
Brc1cc2c(cc1/C=N/Nc1nc3ccccc3s1)OCO2 | 13 | 7 | . | . | -10
SMILES | PostGolgi ctrl | PostGolgi yeast | HER2 expr 66K | Ecoli tolC | Ecoli WT expand
COc1ccc(-c2cnc(SCC(=O)Nc3cc(C)on3)n2Cc2ccco2)cc1 | 17 | 0 | 66 | 80* | -13
COc1ccccc1N1CCN(C(=O)c2cc(-c3ccc4c(c3)OCO4)on2)CC1 | -2 | -8 | 76 | -8 | -2
CC(C)NC(=O)CSc1nncn1-c1ccccc1 | 33* | 4 | 96 | -6 | -2
CC(=O)Nc1cccc(Oc2nc(C)cc(C)c2C#N)c1 | 32* | -5 | 93 | 3 | 0
CCOc1cc(C2C(C(=O)OC(C)C)=C(C)N=C3SCCC(=O)N32)ccc1OC(C)=O (configuration not stated) | 39* | -1 | 97 | -8 | 3
CC(C)CCn1cnc2c(cnn2-c2ccc(F)cc2)c1=O | 0 | 0 | 98 | 8 | -4
N#Cc1c(-c2ccco2)cc(-c2ccccn2)nc1N | 9 | -2 | -1.2* | 26 | 4
O=C1OCC2=C1C(c1ccc(F)cc1)Sc1ccccc1N2 (configuration not stated) | -7 | 94* | . | . | 1
CC(Nc1ccc(Br)cn1)c1cc(Cl)ccc1O (configuration not stated) | 31* | -3 | 76 | 100* | 20
CCC(C)c1ccc(OCCCCN2CCOCC2)cc1 (configuration not stated) | 23 | 70* | . | . | 5
O=[N+]([O-])c1c(NCCCO)cc(Sc2nc3ccccc3s2)c2nonc12 | -1 | 0 | . | . | 5
COc1ccc(O)c(CN2CCN(C/C=C/c3ccccc3)CC2)c1 | 34* | 42* | 102 | -2 | 7
COc1ccc(C/C(N)=N/OC(=O)Cc2ccccc2)cc1 | 3 | 5 | . | . | -2
Cc1nc(NCCN2CCOCC2)c2oc3ccccc3c2n1 | 1 | -13 | 114 | 3 | 6
CCOC(=O)C1CCCN(c2ncnc3c2oc2ccccc23)C1 (configuration not stated) | 33* | 3 | 106 | 18 | 2
O=C(c1ccccc1)N1CCCCC(S(=O)(=O)c2ccc3ccccc3c2)C1=O (configuration not stated) | 30 | -13 | . | . | -23
COc1ccc(S(=O)(=O)N2CCCC2C(=O)Nc2ccc(C)cc2)cc1 (configuration not stated) | 4 | -6 | 72 | 6 | -3
CC1CN(C(=O)CN2C(=O)c3ccccc3S2(=O)=O)CC(C)O1 (configuration not stated) | 14 | -1 | 87 | -7 | 4
CC(=O)c1sc(-c2c(C)nc3sccn23)nc1C1CCCC1 | . | . | 78 | 6 | .
CCOc1cc(CNCCO)cc(Br)c1OCc1ccccc1Cl | 15 | 3 | . | . | 48
CCOC(=O)c1cnc(-n2nc(C)cc2C)nc1NCCc1ccccc1 | 39* | 6 | 14 | 100* | 2
Cc1cccc2nc(C(F)(F)F)nc(=O)n12 | 6 | 5 | 117 | -5 | 2
CCCNS(=O)(=O)c1cc(Br)cc2c1N(C(=O)CC)CC2 | 34* | 11 | 148 | -17 | 2
COc1ccc(OCc2nnc3n2N=C(c2ccc(OC)cc2)CS3)cc1 | 32* | -2 | 67 | 16 | -10
CC(C)C(c1nnnn1C1CCCC1)N1CCc2ccccc21 (configuration not stated) | 15 | 13 | 82 | 37 | -2
COc1ccc(N(CC(=O)Nc2ccc(C)cn2)S(=O)(=O)c2c(C)noc2C)cc1 | 8 | -6 | 80 | 1 | -7
Nc1cc(C(=O)OCC(=O)N2CCCC2)ccc1Cl | 32* | 6 | 119 | -11 | 5
CC(=O)Nc1ccc(S(=O)(=O)N2CCN(CC(=O)NC3CCCC3)CC2)cc1 | 2 | -4 | 106 | -2 | 3
O=C1NC2(CCCC2)N=C1c1ccc(Cl)cc1 | 6 | 0 | 92 | -4 | 0
